Holding throughout (assay type): functional
For experiment [1], the system named is Escherichia coli. Nature of the experiment: Antibacterial activity against Escherichia coli ATCC 25922 assessed as inhibition of bacterial growth incubated for 18 hrs by CLSI protocol based method. An outline of the steps: (§1)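 CLSI broth microdilution in cation-adjusted Mueller Hinton broth, in polypropylene plates. Bacteria were grown at 37 °C with shaking (200 rpm) for 8 h, then diluted into fresh medium and added to the wells. Compounds were tested as twofold dilutions from 64 to 0.25 μM (final), in triplicate, with growth and sterility controls. Plates were incubated at 37 °C with shaking. MIC is the lowest concentration with no growth, consistent across three biological replicates.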

Experiment [2] deals with Staphylococcus aureus. Nature of the experiment: Antibacterial activity against Staphylococcus aureus ATCC 29213 assessed as inhibition of bacterial growth incubated for 18 hrs by CLSI protocol based method. Put shortly:
as §1

Experiment [3] deals with Staphylococcus aureus. Description: Antibacterial activity against methicillin-resistant Staphylococcus aureus assessed as inhibition of bacterial growth incubated for 24 hrs by multiplate photometer method.
The subject of experiment [4] is Escherichia coli. Description: Antibacterial activity against Escherichia coli ATCC 25922 assessed as inhibition of bacterial growth incubated for 24 hrs by multiplate photometer method.

One may read the MIC as the least concentration at which growth counts as inhibited.

Converted amounts (≈) assume the structure as drawn. Positions of bridges follow the written chain, without caps; N, C: chain ends. Non-standard residues stand in square brackets, D forms with d. Residues, ends and D or L forms follow the SMILES beside them. ξ: configuration not given here. *: point of attachment. Octanoyl(7-Me) = CC(C)CCCCCC(=O)*; Hexanoyl(4ξ-Me) = CCC(C)CCC(=O)*; dOrn = NCCC[C@@H](N)C(=O)O; X1 = CC[C@H](C)CCCCC(=O)*; Orn = NCCC[C@H](N)C(=O)O; Dab = NCC[C@H](N)C(=O)O Where only a bound is given, the exact number is not on record here.

Turning to `CC[C@H](C)CCCCC(=O)N[C@@H](CCN)C(=O)N[C@H](C(=O)N[C@@H](CCN)C(=O)N[C@H]1CCNC(=O)[C@H]([C@@H](C)O)NC(=O)[C@H](CCN)NC(=O)[C@H](CCN)NC(=O)[C@H](CC(C)C)NC(=O)[C@@H](Cc2ccccc2)NC(=O)[C@H](CCN)NC1=O)[C@@H](C)O` (X1-[Dab]T[Dab][Dab][Dab][dF]L[Dab][Dab]T; lactam 4-C), the MIC was 0.3 µg/mL (≈ 0.249 µM) with Escherichia coli [1], > 64 µg/mL with Staphylococcus aureus [2], 32 µg/mL (≈ 26.6 µM) in the experiment with Staphylococcus aureus [3] and 1 µg/mL (≈ 0.831 µM) in the experiment with Escherichia coli [4].
Take `CC1(C)S[C@@H]2[C@H](NC(=O)[C@H](N)c3ccc(O)cc3)C(=O)N2[C@H]1C(=O)O` [AMOXICILLIN]: the MIC in the experiment with Escherichia coli [1] worked out at 6 µg/mL (≈ 16.4 µM); in the experiment with Staphylococcus aureus [2], 3 µg/mL (≈ 8.21 µM).
With `CC[C@H](C)[C@@H]1NC(=O)[C@@H](NC(=O)[C@H](Cc2c[nH]c3ccccc23)NC(=O)[C@@H](CCCN)NC(=O)CNC(=O)[C@H](CCCN)NC(=O)[C@@H](CCCN)NC(=O)[C@@H](Cc2c[nH]c3ccccc23)NC(=O)[C@@H](Cc2ccc(O)cc2)NC(=O)[C@@H](CO)NC(=O)CCCCCC(C)C)[C@@H](C)OC(=O)CNC(=O)CNC(=O)[C@H](CC(N)=O)NC1=O` ({Octanoyl(7-Me)}-[dS][dY][dW][dOrn][Orn]G[dOrn]WTINGG; ester 9-C), the MIC was 0.25 µg/mL (≈ 0.156 µM) in the experiment with Escherichia coli [1], > 64 µg/mL with Staphylococcus aureus [2], > 64 µg/mL in the experiment on Staphylococcus aureus [3] and 2 µg/mL (≈ 1.25 µM) in the experiment with Escherichia coli [4].
For `CCC(C)CCC(=O)N[C@H](CC(N)=O)C(=O)N[C@H](Cc1ccc(O)cc1)C(=O)N[C@H](Cc1c[nH]c2ccccc12)C(=O)N[C@H](CCCN)C(=O)N[C@@H](CCCN)C(=O)NCC(=O)N[C@H](CCCN)C(=O)N[C@@H](Cc1c[nH]c2ccccc12)C(=O)N[C@@H]1C(=O)N[C@@H]([C@@H](C)CC)C(=O)NCC(=O)N[C@@H](CO)C(=O)O[C@@H]1C` (some centres undefined) ({Hexanoyl(4ξ-Me)}-[dN][dY][dW][dOrn][Orn]G[dOrn]WTIGS; ester 9-C), the MIC in the experiment on Escherichia coli [1] was 2 µg/mL (≈ 1.32 µM); in the experiment with Staphylococcus aureus [2], > 64 µg/mL; in the experiment on Staphylococcus aureus [3], > 64 µg/mL; with Escherichia coli [4], 2 µg/mL (≈ 1.32 µM).

For the origin of these results see ChEMBL document CHEMBL4840318, “The Total Chemical Synthesis and Biological Evaluation of the Cationic Antimicrobial Peptides, Laterocidine and Brevicidine” (2021).
